Measurements: ChEMBL document CHEMBL4325822, “Discovery of a tetrazolyl β-carboline with in vitro and in vivo osteoprotective activity under estrogen-deficient conditions” (Medchemcomm, 2018)
Blank lines part the entries; values can stand above or below the molecule they belong to. The source made the active and inactive calls. No cut-off for these calls is given here.

How the values were obtained:
[1] = system: Rattus norvegicus; assay: Antiosteoporotic activity in Sprague-Dawley rat model of OVX-induced bone loss assessed as increase in femoral bone strength by measuring stiffness at 100 ug/kg, sc administered 5 days/week for 12 weeks by 3 point bending test (reference value: 122.07 +/- 12.18 N/mm); assay type: functional
[2] = biological target: T1, I-kappa-B kinase (Rattus norvegicus) (UniProt Q9QY78+G3V926+Q6TMG5); assay: Inhibition of IKK in Sprague-Dawley rat calvarial osteoblasts assessed as reduction in TNFalpha-induced beta-catenin degradation by measuring ratio of beta-catenin level to beta-actin level at 10 nM after 24 hrs by Western blot analysis (reference value: 0.32); assay type: cell-based; settings: Calvarial osteoblast
Method in brief: (§1)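 Primary osteoblasts from pooled calvaria of 1-2 day SD rat pups (sequential dispase/collagenase digestion) were grown to 60-70% confluence. They were treated with 17β-estradiol 10 nM in the presence of TNFα 10 ng·ml⁻¹ for 24 h. Whole-cell lysates were immunoblotted, and bands were detected by ECL. Densitometry was normalised to β-actin.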

[3] = system: Rattus norvegicus; assay: (§2) Antiosteoporotic activity in Sprague-Dawley rat model of OVX-induced bone loss assessed as protection against microarchitectural deterioration by measuring ratio of bone volume/trabecular volume at 100 ug/kg, sc administered 5 days/week for 12 weeks by microcomputed tomographic analysis (reference value: 4.68 +/- 0.58%); assay type: functional
[4] = system: Rattus norvegicus; assay: Antiosteoporotic activity in Sprague-Dawley rat model of OVX-induced bone loss assessed as increase in femoral bone strength by measuring energy at 100 ug/kg, sc administered 5 days/week for 12 weeks by 3 point bending test (reference value: 46.27 +/- 4.36 mJ); assay type: functional
[5] = system: Rattus norvegicus; assay: as §2, with “trabecular separation” for “ratio of bone volume/trabecular volume”, “1.31” for “4.68”, “0.06 millimeter)” for “0.58%)”; assay type: functional
Method in brief: (§3)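 Adult female Sprague-Dawley rats were ovariectomized and left 12 weeks to become osteopenic. They then received 12 weeks of once-daily oral gavage (1% gum acacia vehicle) or subcutaneous estradiol, five days a week. Femurs were collected at sacrifice and scanned by micro-CT for BMD and trabecular microarchitecture. Ten rats per group; mean ± SEM.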

[6] = biological target: T1, I-kappa-B kinase (Rattus norvegicus); assay: Inhibition of IKK in TNFalpha-simulated Sprague-Dawley rat calvarial osteoblasts assessed as ratio of Bax level to beta-actin level at 10 nM after 24 hrs by Western blot analysis (reference value: 1.25); assay type: cell-based; settings: Calvarial osteoblast; method in brief: as §1
[7] = system: Rattus norvegicus; assay: as §2, with “structural model index” for “ratio of bone volume/trabecular volume”, “2.07” for “4.68”, “0.06)” for “0.58%)”; assay type: functional
[8] = system: Rattus norvegicus; assay: Antiosteoporotic activity in Sprague-Dawley rat model of OVX-induced bone loss assessed as mineral apposition rate at 100 ug/kg, sc administered 5 days/week for 12 weeks by microcomputed tomographic analysis (reference value: 0.169 +/- 0.004 umeter/day); assay type: functional
Method in brief: (§4)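 Female Sprague-Dawley rats, 10-12 weeks old, ten per group, were ovariectomized and left 12 weeks for osteopenia. They were then dosed once daily by oral gavage for 12 weeks in 1% gum acacia vehicle. The estradiol arm received 100 µg·kg⁻¹ subcutaneously five days a week. Tetracycline and calcein were given intraperitoneally at 20 mg·kg⁻¹ each. Femur cross-sections (50 µm) were imaged by fluorescence microscopy for MAR and BFR.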

[9] = biological target: T1, I-kappa-B kinase (Rattus norvegicus); assay: Inhibition of IKK in TNFalpha-simulated Sprague-Dawley rat calvarial osteoblasts assessed as ratio of IkBalpha level to beta-actin level at 10 nM after 24 hrs by Western blot analysis (reference value: 0.78); assay type: cell-based; settings: Calvarial osteoblast; method in brief: as §1
[10] = Toxicity in Sprague-Dawley rat model of OVX-induced bone loss assessed as total uterine area at 100 ug/kg, sc for 12 weeks (reference value: 0.11 +/- 0.003 mm2); assay type: organism-based; settings: in vivo, 0.1 mg/kg, 2016 h
[11] = system: Rattus norvegicus; assay: Antiosteoporotic activity in Sprague-Dawley rat model of OVX-induced bone loss assessed as decrease in serum CTX level at 100 ug/kg, sc administered 5 days/week for 12 weeks by ELISA; assay type: functional, organism-based
Method in brief: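 Ovariectomy model as above: 12 weeks of osteopenia, then 12 weeks of daily gavage or subcutaneous estradiol. Serum was separated at autopsy, and CTX and PINP were measured by ELISA kits.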

[12] = biological target: T1, I-kappa-B kinase (Rattus norvegicus); assay: Inhibition of IKK in Sprague-Dawley rat calvarial osteoblasts assessed as reduction in TNFalpha-induced NFkB signaling by measuring ratio of cytosolic p65 level to beta-actin level at 10 nM after 24 hrs by Western blot analysis (reference value: 0.99); assay type: cell-based; settings: Calvarial osteoblast
[13] = biological target: T1, I-kappa-B kinase (Rattus norvegicus); assay: Inhibition of IKK in TNFalpha-simulated Sprague-Dawley rat calvarial osteoblasts assessed as ratio of Bcl-xL level to beta-actin level at 10 nM after 24 hrs by Western blot analysis (reference value: 0.69); assay type: cell-based; settings: Calvarial osteoblast; method in brief: as §1
[14] = biological target: T1, I-kappa-B kinase (Rattus norvegicus); assay: Inhibition of IKK in TNFalpha-simulated Sprague-Dawley rat calvarial osteoblasts assessed as ratio of Bcl2 level to beta-actin level at 10 nM after 24 hrs by Western blot analysis (reference value: […]); assay type: cell-based; settings: Calvarial osteoblast
[15] = Toxicity in Sprague-Dawley rat model of OVX-induced bone loss assessed as luminal epithelial height at 100 ug/kg, sc for 12 weeks (reference value: 27.29 +/- 0.96 umeter); assay type: organism-based; settings: in vivo, 0.1 mg/kg, 2016 h
[16] = biological target: T1, I-kappa-B kinase (Rattus norvegicus); assay: Inhibition of IKK in Sprague-Dawley rat calvarial osteoblasts assessed as reduction in TNFalpha-induced NFkB nuclear translocation at 10 nM after 24 hrs by immunofluorescence assay; assay type: cell-based; settings: Calvarial osteoblast
Method in brief: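 Primary rat osteoblasts on chamber slides given TNFα (10 ng·ml⁻¹) for 24 h, with or without treatment. Then 4% PFA fixation, 0.1% Triton X-100, anti-NF-κB overnight, and Cy3 anti-rabbit secondary. Fluorescence imaged at excitation 552 nm, emission 570 nm.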

[17] = Toxicity in Sprague-Dawley rat model of OVX-induced bone loss assessed as uterine weight at 100 ug/kg, sc for 12 weeks (reference value: 0.12 +/- 0.02 g); assay type: organism-based; settings: in vivo, 0.1 mg/kg, 2016 h
[18] = system: Rattus norvegicus; assay: Antiosteoporotic activity in Sprague-Dawley rat model of OVX-induced bone loss assessed as bone formation rate at 100 ug/kg, sc administered 5 days/week for 12 weeks by microcomputed tomographic analysis (reference value: 0.171 +/- 0.005 um3/um2/day); assay type: functional; method in brief: as §4
[19] = Toxicity in Sprague-Dawley rat model of OVX-induced bone loss assessed as luminal area at 100 ug/kg, sc for 12 weeks (reference value: 0.01 +/- 0.0004 mm2); assay type: organism-based; settings: in vivo, 0.1 mg/kg, 2016 h
[20] = system: Rattus norvegicus; assay: as §2, with “trabecular” for “ratio of”, “pattern factor” for “volume/trabecular volume”, “10.81” for “4.68”, “0.68 /millimeter)” for “0.58%)”; assay type: functional; method in brief: as §3
[21] = system: Rattus norvegicus; assay: as §2, with “trabecular number” for “ratio of bone volume/trabecular volume”, “0.56” for “4.68”, “0.06 /millimeter)” for “0.58%)”; assay type: functional; method in brief: as §3
[22] = biological target: T1, I-kappa-B kinase (Rattus norvegicus); assay: Inhibition of IKK in Sprague-Dawley rat calvarial osteoblasts assessed as reduction in TNFalpha-induced NFkB signaling by measuring ratio of nuclear p65 level to beta-actin level at 10 nM after 24 hrs by Western blot analysis (reference value: 2.97); assay type: cell-based; settings: Calvarial osteoblast
[23] = biological target: T1, I-kappa-B kinase (Rattus norvegicus); assay: Inhibition of IKK in Sprague-Dawley rat calvarial osteoblasts assessed as reduction in TNFalpha-induced IkBalpha phosphorylation by measuring ratio of phosphorylated IkBalpha level to beta-actin level at 10 nM after 24 hrs by Western blot analysis (reference value: 2.32); assay type: cell-based; settings: Calvarial osteoblast; method in brief: as §1
[24] = system: Calvarial osteoblast; assay: Cytotoxicity against Sprague-Dawley rat calvarial osteoblasts assessed as reduction in cell viability at 0.000001 to 1 uM after 48 hrs by MTT assay; assay type: cell-based
Method in brief: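 Osteoblasts came from pooled calvaria of 1-2-day-old Sprague-Dawley pups, isolated by sequential dispase/collagenase digestion. Cells were exposed to compound at 1 pM to 1 µM for 48 h, and viability was measured by MTT.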

[25] = system: Calvarial osteoblast; assay: Osteogenic activity in Sprague-Dawley rat calvarial osteoblasts assessed as mineralized nodule formation at 10 nM after 21 days by alizarin red-S staining based light microscopic method; assay type: functional, cell-based
Method in brief: (§5)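 Osteoblasts at 10,000–15,000 cells/cm² in duplicate plates, 21 days in differentiation medium, medium changed every 48 h. Cells fixed in 4% PFA, stained with alizarin red-S (40 mM, pH 4.5, 30 min) and photographed. Stain extracted with 10% acetic acid, pH brought to 4.5 with ammonium hydroxide, read at 405 nm, normalized to cell number.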

[26] = Induction of osteoblast differentiation in Sprague-Dawley rat calvarial osteoblasts assessed as alkaline phosphatase activity at 10 nM after 48 hrs using PNPP as substrate by spectrophotometric method relative to control; assay type: functional
Method in brief: (§6)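 Calvarial osteoblasts at 2 × 10³ cells/well. Treated 48 h with varied concentrations in differentiation medium (5% charcoal-treated FBS, 10 mM β-glycerophosphate, 50 µg·mL⁻¹ ascorbic acid). Total ALP read with PNPP substrate at 405 nm. Cell-free wells check for compound interference with substrate or absorbance.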

[27] = Increase in OCN mRNA expression in Sprague-Dawley rat calvarial osteoblasts at 10 nM by RT-PCR method relative to control; assay type: functional, Calvarial osteoblast
Method in brief: (§7)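 Primary calvarial osteoblasts were lysed in TRIzol after treatment, and total RNA was extracted. Transcripts were quantified by real-time PCR using the comparative CT (ΔΔCT) method.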

[28] = system: Calvarial osteoblast; assay: Increase in BMP2 protein expression in Sprague-Dawley rat calvarial osteoblasts at 10 nM after 48 hrs by Western blot analysis; assay type: functional, cell-based
Method in brief: (§8)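 Rat calvarial osteoblasts at 60-70% confluence were treated 48 h. Whole-cell lysates were blotted, blocked in 5% milk, and probed with primary antibody overnight at 4 °C, then with HRP secondary and ECL detection. Densitometry was normalized to β-actin; fold change versus untreated cells, three independent experiments, mean ± SEM.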

[29] = system: Calvarial osteoblast; assay: Increase in OCN protein expression in Sprague-Dawley rat calvarial osteoblasts at 10 nM after 48 hrs by Western blot analysis; assay type: functional, cell-based; method in brief: as §8
[30] = Induction of osteoblast differentiation in Sprague-Dawley rat calvarial osteoblasts assessed as alkaline phosphatase activity after 48 hrs using PNPP as substrate by spectrophotometric method; assay type: functional, cell-based; settings: Rattus norvegicus, Sprague-Dawley, Calvarial osteoblast, 48 h; read-out: EC50; method in brief: as §6
[31] = system: Calvarial osteoblast; assay: Increase in Runx2 protein expression in Sprague-Dawley rat calvarial osteoblasts at 10 nM after 48 hrs by Western blot analysis; assay type: functional, cell-based
Method in brief: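 Rat calvarial osteoblasts (pooled 1–2-day pups, collagenase/dispase digests) at 60–70% confluence treated 48 h. Whole-cell lysates immunoblotted with primary antibody overnight at 4 °C, then HRP secondary, with ECL detection. Densitometry gives fold change normalized to β-actin versus untreated cells. Mean ± SEM of three independent experiments.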

[32] = Increase in BMP2 mRNA expression in Sprague-Dawley rat calvarial osteoblasts at 10 nM by RT-PCR method relative to control; assay type: functional, Calvarial osteoblast; method in brief: as §7
[33] = Increase in Runx2 mRNA expression in Sprague-Dawley rat calvarial osteoblasts at 10 nM by RT-PCR method relative to control; assay type: functional, Calvarial osteoblast
[34] = system: Calvarial osteoblast; assay: Osteogenic activity in Sprague-Dawley rat calvarial osteoblasts assessed as mineralized nodule formation at 10 nM after 21 days by alizarin red-S staining based colorimetric method; assay type: functional; method in brief: as §5
[35] = Induction of osteoblast differentiation in Sprague-Dawley rat calvarial osteoblasts assessed as alkaline phosphatase activity at 100 nM after 48 hrs using PNPP as substrate by spectrophotometric method relative to control; assay type: functional; method in brief: as §6

Ratio [2]: 0.81
Ratio [6]: 0.65
Ratio [9]: 0.66
Ratio [12]: 1.45
Ratio [13]: 0.9
Ratio [14]: 1.45
inhibition [16]: Active
Ratio [22]: 1.41
Ratio [23]: 1.26
SMILES: C[C@]12CC[C@@H]3c4ccc(O)cc4CC[C@H]3[C@@H]1CC[C@@H]2O [ESTRADIOL]
Activity [1]: 171.75 N/mm
Ratio [3]: 11.09%
Activity [4]: 62.77 mJ
Activity [5]: 0.68 mm
Activity_index [7]: 1.6
Activity [8]: 1.06 micrometer/day
Activity [10]: 0.87 mm2
Activity [11]: inactive
Activity [15]: 17.8 um
Activity [17]: 0.45 g
Activity [18]: 1.04 um3/um2/day
Activity [19]: 0.054 mm2
Activity [20]: 5.99 /millimeter
Activity [21]: 1.55 /millimeter

EC50 [30]: 1200 nM
SMILES: CCOC(=O)c1cc2c([nH]c3ccccc32)c(C(NCc2ccc(OC)cc2)c2nnnn2C(C)(C)C)n1 (stereo unspecified)
Activity [24]: Non-Toxic
Activity [25]: Active
Emax at 0.01 µM [26]: 75%
fold change (FC) [27]: 1.8 - 4.6
Activity [28]: Active
Activity [29]: Active
Activity [31]: Active
fold change (FC) [32]: 1.8 - 4.6
fold change (FC) [33]: 1.8 - 4.6
Activity [34]: 52%

EC50 [30]: 936 nM
SMILES: CCOC(=O)c1cc2c([nH]c3ccccc32)c(C(c2nnnn2C(C)(C)C)N2CCN(CC)CC2)n1 (stereo unspecified)
Emax at 0.1 µM [35]: 14%
